In PubChem BioAssay AID504390 (Broad Institute, 2011):
Activity calls are given as the source filed them.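 Rule for the calls: active = signal-lowering compounds whose fitted half-maximal concentration is at most ten times the top tested dose; inconclusive = flat fit at 30 to 70% inhibition, or poor fit; inactive = the rest.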

System: not listed separately
Test: yeast GRE-lacZ reporter Hsp90 inhibition – S. cerevisiae, luminescence, dry powder, set 2, dose response (AID 504390)
Details: S. cerevisiae GRE-lacZ reporter, Hsp90 function, luminescence; at 26 µM (top of the series)
How it was run: (§1)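 Detection: β-galactosidase luminescence after 25 min development at 30 °C / System: Saccharomyces yeast reporter strain, glucocorticoid response element driving β-galactosidase / Schedule: 75 min treatment at 30 °C with agitation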

**Q.** With `O=C(O)Cn1c2ccccc2c2nc3n(c(=O)c21)CCS3` as the compound, how does the activity change, negative = inhibition read?
**A.** 10.8% (inactive)

**Q.** Which activity change, negative = inhibition does the source give for `O=C(Cn1c2ccccc2c2nc3n(c(=O)c21)CCS3)N1CCCC1` here?
**A.** -14.7% (inactive)

**Q.** For `O=C(Cn1c2ccccc2c2nc3n(c(=O)c21)CCS3)N1CCC(F)(F)C1`, which activity change, negative = inhibition is on record?
**A.** 29.5% (inactive)

**Q.** With `CC1(O)CN(C(=O)Cn2c3ccccc3c3nc4n(c(=O)c32)CCS4)C1` as the compound, how does the activity change, negative = inhibition read?
**A.** 25.6% (inactive)

**Q.** For `O=C(Cn1c2ccccc2c2nc3n(c(=O)c21)CCS3)N1CC=CC1`, which activity change, negative = inhibition is on record?
**A.** 20.7% (inactive)

**Q.** For `c1ccc(-c2nn(Cc3nnco3)c3ccccc23)cc1`, which activity change, negative = inhibition is on record?
**A.** -30.7% (inactive)

**Q.** For `O=C(Cn1c2ccccc2c2nc3n(c(=O)c21)CCS3)N1CCC(F)(F)CC1`, which activity change, negative = inhibition is on record?
**A.** 4.34% (inactive)

**Q.** Which activity change, negative = inhibition does the source give for `CCc1nn(CC(=O)OC)c2ccccc12` here?
**A.** 35.3% (inactive)

**Q.** With `COC(=O)n1nc(-c2ccccc2)c2ccccc21` as the compound, how does the activity change, negative = inhibition read?
**A.** 10.4% (inactive)

**Q.** Which activity change, negative = inhibition does the source give for `COC(=O)Cn1nc(C2CC2)c2ccccc21` here?
**A.** -20.4% (inactive)

**Q.** For `O=C(Cn1c2ccc(F)cc2c2nc3n(c(=O)c21)CCS3)N1CCCC1`, which activity change, negative = inhibition is on record?
**A.** 39.4% (inactive)

**Q.** With `CN1CCN(C(=O)Cn2c3ccccc3c3nc4n(c(=O)c32)CCS4)CC1` as the compound, how does the activity change, negative = inhibition read?
**A.** 52.6% (inactive)

System: S. cerevisiae GRE-lacZ reporter, Hsp90 function, luminescence
Test: as above
Details: not given
How it was run: as §1

**Q.** For `COC(=O)Cn1nc(C2CCCCC2)c2ccccc21`, which AC50 is on record?
**A.** 3.56 µM

**Q.** With `O=C(Cn1c2ccccc2c2nc3n(c(=O)c21)CCS3)N1CCCCC1` as the compound, how does the AC50 read?
**A.** 26.1 µM

**Q.** For `COC(=O)Cn1nc(-c2cccc(OC)c2)c2ccccc21`, which AC50 is on record?
**A.** 4.18 µM

**Q.** With `COC(=O)Cn1nc(C(C)(C)C)c2ccccc21` as the compound, how does the AC50 read?
**A.** 20.7 µM

**Q.** Which AC50 does the source give for `COC(=O)Cn1nc(-c2cccc(C)c2)c2ccccc21` here?
**A.** 3.59 µM

**Q.** Which AC50 does the source give for `COC(=O)Cn1nc(-c2ccccc2)c2cccnc21` here?
**A.** 25.8 µM
